Columns and labels:
Assay type in all cases: functional
[1] = test system: SR; experiment: Growth inhibition of human SR cells at 10 uM after 48 hrs by sulforhodamine B assay relative to control; settings: read-out: GI
Method in brief: (§1)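 NCI-60 primary screen at a single 10 µM dose. Continuous 48 h exposure, with growth or viability estimated by sulforhodamine B protein staining. Reported as percent growth inhibition of treated cells relative to untreated growth.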

[2] = test system: MCF7; experiment: Growth inhibition of human MCF7 cells at 10 uM after 48 hrs by sulforhodamine B assay relative to control; settings: MCF7, 48 h, read-out: GI
Method in brief: (§2)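 NCI-60 primary screen at a single dose of 10 µM with 48 h continuous exposure. Growth or viability read by sulforhodamine B protein staining and expressed as percent growth inhibition versus untreated cells.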

[3] = Growth inhibition of human MOLT4 cells at 10 uM after 48 hrs by sulforhodamine B assay relative to control; settings: MOLT-4, 48 h, read-out: GI; method in brief: as §1
[4] = Growth inhibition of human SF539 cells at 10 uM after 48 hrs by sulforhodamine B assay relative to control; settings: SF-539, 48 h, read-out: GI; method in brief: as §1
[5] = test system: RPMI-8226; experiment: Growth inhibition of human RPMI8226 cells at 10 uM after 48 hrs by sulforhodamine B assay relative to control; settings: RPMI-8226, 48 h, read-out: GI; method in brief: as §1
[6] = test system: HCT-116; experiment: Growth inhibition of human HCT116 cells at 10 uM after 48 hrs by sulforhodamine B assay relative to control; settings: HCT-116, 48 h, read-out: GI; method in brief: as §2
[7] = test system: CAKI-1; experiment: Growth inhibition of human CAKI-1 cells at 10 uM after 48 hrs by sulforhodamine B assay relative to control; settings: CAKI-1, 48 h, read-out: GI; method in brief: as §2
[8] = Growth inhibition of human LOXIMVI cells at 10 uM after 48 hrs by sulforhodamine B assay relative to control; settings: LOX IMVI, read-out: GI; method in brief: as §2
[9] = test system: PC-3; experiment: Growth inhibition of human PC3 cells at 10 uM after 48 hrs by sulforhodamine B assay relative to control; settings: PC-3, 48 h, read-out: GI; method in brief: as §1
[10] = test system: T47D; experiment: Growth inhibition of human T47D cells at 10 uM after 48 hrs by sulforhodamine B assay relative to control; settings: read-out: GI; method in brief: as §1
[11] = Growth inhibition of human NCI-ADR-RES cells at 10 uM after 48 hrs by sulforhodamine B assay relative to control; settings: read-out: GI; method in brief: as §1
[12] = test system: U-251; experiment: Growth inhibition of human U251 cells at 10 uM after 48 hrs by sulforhodamine B assay relative to control; settings: U-251, 48 h, read-out: GI
Method in brief: (§3)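 NCI-60 primary single-dose screen at 10 µM with continuous 48 h exposure. Cell viability/growth read by sulforhodamine B protein staining. Reported as percent growth inhibition relative to untreated cells.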

[13] = test system: MDA-MB-468; experiment: Growth inhibition of human MDA-MB-468 cells at 10 uM after 48 hrs by sulforhodamine B assay relative to control; settings: MDA-MB-468, 48 h, read-out: GI; method in brief: as §1
[14] = test system: MDA-MB-435; experiment: Growth inhibition of human MDA-MB-435 cells at 10 uM after 48 hrs by sulforhodamine B assay relative to control; settings: MDA-MB-435, 48 h, read-out: GI; method in brief: as §2
[15] = Growth inhibition of human SF295 cells at 10 uM after 48 hrs by sulforhodamine B assay relative to control; settings: SF-295, 48 h, read-out: GI; method in brief: as §1
[16] = Growth inhibition of human RXF393 cells at 10 uM after 48 hrs by sulforhodamine B assay relative to control; settings: RXF 393, 48 h, read-out: GI; method in brief: as §1
[17] = test system: SW-620; experiment: Growth inhibition of human SW620 cells at 10 uM after 48 hrs by sulforhodamine B assay relative to control; settings: SW-620, 48 h, read-out: GI; method in brief: as §1
[18] = Growth inhibition of human OVCAR3 cells at 10 uM after 48 hrs by sulforhodamine B assay relative to control; settings: OVCAR-3, 48 h, read-out: GI; method in brief: as §1
[19] = test system: HL-60(TB); experiment: Growth inhibition of human HL-60(TB) cells at 10 uM after 48 hrs by sulforhodamine B assay relative to control; settings: HL-60, 48 h, read-out: GI
Method in brief: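 Single-dose primary screen at 10 µM across the NCI 60 panel, 48 h continuous exposure. Growth estimated by sulforhodamine B protein staining and reported as percentage growth inhibition relative to untreated control.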

[20] = test system: HT-29; experiment: Growth inhibition of human HT-29 cells at 10 uM after 48 hrs by sulforhodamine B assay relative to control; settings: HT-29, 48 h, read-out: GI; method in brief: as §2
[21] = test system: NCI-H522; experiment: Growth inhibition of human NCI-H522 cells at 10 uM after 48 hrs by sulforhodamine B assay relative to control; settings: NCI-H522, 48 h, read-out: GI; method in brief: as §1
[22] = test system: CCRF-CEM; experiment: Growth inhibition of human CCRF-CEM cells at 10 uM after 48 hrs by sulforhodamine B assay relative to control; settings: read-out: GI; method in brief: as §2
[23] = test system: SK-MEL-2; experiment: Growth inhibition of human SK-MEL-2 cells at 10 uM after 48 hrs by sulforhodamine B assay relative to control; settings: SK-MEL-2, 48 h, read-out: GI; method in brief: as §1
[24] = Growth inhibition of human UACC257 cells at 10 uM after 48 hrs by sulforhodamine B assay relative to control; settings: UACC-257, 48 h, read-out: GI; method in brief: as §3
[25] = test system: Malme-3M; experiment: Growth inhibition of human MALME-3M cells at 10 uM after 48 hrs by sulforhodamine B assay relative to control; settings: read-out: GI; method in brief: as §2
[26] = Growth inhibition of human HOP92 cells at 10 uM after 48 hrs by sulforhodamine B assay relative to control; settings: HOP-92, 48 h, read-out: GI; method in brief: as §2
[27] = test system: NCI-H23; experiment: Growth inhibition of human NCI-H23 cells at 10 uM after 48 hrs by sulforhodamine B assay relative to control; settings: NCI-H23, 48 h, read-out: GI; method in brief: as §1
[28] = test system: TK-10; experiment: Growth inhibition of human TK10 cells at 10 uM after 48 hrs by sulforhodamine B assay relative to control; settings: TK-10, 48 h, read-out: GI; method in brief: as §3
[29] = Growth inhibition of human BT549 cells at 10 uM after 48 hrs by sulforhodamine B assay relative to control; settings: BT-549, 48 h, read-out: GI; method in brief: as §2
[30] = test system: NCI-H460; experiment: Growth inhibition of human NCI-H460 cells at 10 uM after 48 hrs by sulforhodamine B assay relative to control; settings: NCI-H460, 48 h, read-out: GI; method in brief: as §1
[31] = Growth inhibition of human HCT15 cells at 10 uM after 48 hrs by sulforhodamine B assay relative to control; settings: HCT-15, 48 h, read-out: GI; method in brief: as §2
[32] = test system: SK-MEL-5; experiment: Growth inhibition of human SK-MEL-5 cells at 10 uM after 48 hrs by sulforhodamine B assay relative to control; settings: SK-MEL-5, 48 h, read-out: GI; method in brief: as §1
[33] = Growth inhibition of human OVCAR8 cells at 10 uM after 48 hrs by sulforhodamine B assay relative to control; settings: OVCAR-8, 48 h, read-out: GI; method in brief: as §1
[34] = Growth inhibition of human UO31 cells at 10 uM after 48 hrs by sulforhodamine B assay relative to control; settings: UO-31, 48 h, read-out: GI; method in brief: as §3
[35] = Growth inhibition of human OVCAR4 cells at 10 uM after 48 hrs by sulforhodamine B assay relative to control; settings: OVCAR-4, 48 h, read-out: GI; method in brief: as §1
[36] = test system: IGROV-1; experiment: Growth inhibition of human IGROV1 cells at 10 uM after 48 hrs by sulforhodamine B assay relative to control; settings: IGROV-1, 48 h, read-out: GI; method in brief: as §2
[37] = test system: K562; experiment: Growth inhibition of human K562 cells at 10 uM after 48 hrs by sulforhodamine B assay relative to control; settings: K562, 48 h, read-out: GI; method in brief: as §2
[38] = test system: 786-0; experiment: Growth inhibition of human 786-0 cells at 10 uM after 48 hrs by sulforhodamine B assay relative to control; settings: 786-0, 48 h, read-out: GI; method in brief: as §2

Structure (SMILES) | inhibition of growth at 10 µM [1] | inhibition of growth at 10 µM [2] | inhibition of growth at 10 µM [3] | inhibition of growth at 10 µM [5] | inhibition of growth at 10 µM [6] | inhibition of growth at 10 µM [7] | inhibition of growth at 10 µM [8] | inhibition of growth at 10 µM [9] | inhibition of growth at 10 µM [10] | inhibition of growth at 10 µM [11] | inhibition of growth at 10 µM [12] | inhibition of growth at 10 µM [13] | inhibition of growth at 10 µM [14] | inhibition of growth at 10 µM [15] | inhibition of growth at 10 µM [17] | inhibition of growth at 10 µM [18] | inhibition of growth at 10 µM [19] | inhibition of growth at 10 µM [21] | inhibition of growth at 10 µM [22] | inhibition of growth at 10 µM [23] | further results
COc1ccc(/C=C2\Oc3c(c(OC)c4ccoc4c3Br)C2=O)cc1 | 60% | 60% | 67% | 71% | 62% | 61% |  |  |  |  |  |  |  |  |  |  |  |  |  |  | inhibition of growth at 10 µM [4]: 60%
COc1c2c(c(Br)c3occc13)O/C(=C\c1ccc(Cl)cc1)C2=O | 82% | 79% | 85% | 91% | 83% | 80% | 65% | 69% | 60% | 61% | 62% | 80% | 82% | 67% | 63% | 67% | 74% | 64% | 79% | 84% | inhibition of growth at 10 µM [16]: 78%; inhibition of growth at 10 µM [20]: 63%; inhibition of growth at 10 µM [24]: 61%; inhibition of growth at 10 µM [25]: 65%
C=CCOc1cc2oc(-c3ccc(OC)cc3)cc(=O)c2c(OC)c1C=O |  |  |  |  |  |  |  |  |  |  |  |  |  |  |  |  |  |  |  |  | inhibition of growth at 10 µM [26]: 66%
COc1c2c(c(Br)c3occc13)O/C(=C\c1ccccc1)C2=O | 79% | 84% | 85% | 94% | 77% | 87% | 65% | 66% |  | 79% | 73% | 93% | 74% | 65% | 60% | 86% | 64% | 62% | 79% | 88% | inhibition of growth at 10 µM [27]: 78%; inhibition of growth at 10 µM [28]: 61%; inhibition of growth at 10 µM [29]: 66%; inhibition of growth at 10 µM [30]: 83%; inhibition of growth at 10 µM [16]: 93%; inhibition of growth at 10 µM [31]: 60%; inhibition of growth at 10 µM [20]: 72%; inhibition of growth at 10 µM [4]: 75%; inhibition of growth at 10 µM [32]: 67%; inhibition of growth at 10 µM [33]: 70%
COc1ccc(-c2cc(=O)c3c(OC)c4ccoc4cc3o2)cc1 |  |  |  |  |  |  |  |  |  |  | 62% |  |  | 60% |  |  |  |  |  |  | inhibition of growth at 10 µM [34]: 62%
COc1c2ccoc2c(Br)c2oc(-c3ccc(Cl)cc3)cc(=O)c12 |  |  |  |  |  |  |  |  |  |  |  |  |  |  |  |  |  |  |  |  | inhibition of growth at 10 µM [35]: 72%
COc1ccc(/C=C/c2cc(=O)c3c(OC)c4ccoc4c(Br)c3o2)cc1 |  |  |  |  |  |  |  |  |  |  |  |  |  |  |  |  |  | 62% |  |  | 
COc1ccc(/C=C/c2oc3c(OC)c4occc4c(OC)c3c(=O)c2CN2CCOCC2)cc1 |  |  | 66% | 61% |  |  |  |  |  |  |  |  |  |  |  |  |  |  | 87% |  | inhibition of growth at 10 µM [32]: 84%
COc1c(C(=O)/C=C/c2ccc(Cl)cc2)c(O)cc2occc12 | 63% | 64% |  | 66% |  |  |  |  | 67% |  |  |  |  |  |  |  |  |  | 60% |  | 
C=CCOc1cc2oc(-c3ccc(Cl)cc3)cc(=O)c2c(OC)c1C=O |  | 85% |  | 96% | 89% |  | 99% | 76% | 72% | 78% | 68% | 91% | 73% |  | 69% | 81% | 75% | 93% |  | 75% | inhibition of growth at 10 µM [27]: 61%; inhibition of growth at 10 µM [28]: 73%; inhibition of growth at 10 µM [36]: 62%; inhibition of growth at 10 µM [30]: 61%; inhibition of growth at 10 µM [26]: 97%; inhibition of growth at 10 µM [34]: 74%; inhibition of growth at 10 µM [33]: 66%; inhibition of growth at 10 µM [37]: 76%; inhibition of growth at 10 µM [38]: 65%
